Test results taken from ChEMBL document CHEMBL4622944 (Bioorg Med Chem Lett, 2020).

Key:
[1] = tested on: PC-3; assay: Antiproliferative activity against human PC3 cells assessed as reduction in cell viability by MTT assay; format: functional, cell-based
[2] = tested on: A549; assay: Antiproliferative activity against human A549 cells assessed as reduction in cell viability by MTT assay; format: functional, cell-based
[3] = tested on: HCT-116; assay: Antiproliferative activity against human HCT116 cells assessed as reduction in cell viability by MTT assay; format: functional, cell-based
[4] = tested on: HCT-116; assay: Induction of apoptosis in human HCT116 cells assessed as necrotic cells at 1 uM incubated for 24 hrs by annexin V FITC and propidium iodide staining based flow cytometry analysis (reference value: 0.2 %); format: functional
[5] = tested on: HCT-116; assay: Induction of apoptosis in human HCT116 cells assessed as necrotic cells at 9 uM incubated for 24 hrs by annexin V FITC and propidium iodide staining based flow cytometry analysis (reference value: 0.2 %); format: functional
[6] = tested on: HCT-116; assay: Induction of cell cycle arrest in human HCT116 cells assessed as G2 phase at 9 uM incubated for 24 hrs by annexin V and propidium iodide staining based flow cytometry analysis (reference value: 22.11 %); format: functional
Method in brief: (§1)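 HCT116 cells treated 24 h at 0.33, 1.0 or 9.0 µM alongside a non-treated control. Cells were fixed, stained with Annexin-V and propidium iodide, and DNA content was measured by flow cytometry. Percentages of cells in G1, S and G2 phases were quantified.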

[7] = tested on: HCT-116; assay: Induction of apoptosis in human HCT116 cells assessed as late apoptotic cells at 3 uM incubated for 24 hrs by annexin V FITC and propidium iodide staining based flow cytometry analysis (reference value: 11 %); format: functional
[8] = tested on: HCT-116; assay: Induction of cell cycle arrest in human HCT116 cells assessed as G1 phase at 0.33 uM incubated for 24 hrs by annexin V and propidium iodide staining based flow cytometry analysis (reference value: 61.81 %); format: functional; method in brief: as §1
[9] = tested on: HCT-116; assay: Induction of apoptosis in human HCT116 cells assessed as necrotic cells at 3 uM incubated for 24 hrs by annexin V FITC and propidium iodide staining based flow cytometry analysis (reference value: 0.2 %); format: functional
[10] = tested on: HCT-116; assay: Induction of cell cycle arrest in human HCT116 cells assessed as G1 phase at 9 uM incubated for 24 hrs by annexin V and propidium iodide staining based flow cytometry analysis (reference value: 61.81 %); format: functional; method in brief: as §1
[11] = tested on: HCT-116; assay: Inhibition of cell migration in human HCT116 cells assessed as inhibition of wound healing rate measured upto 48 hrs by phase contrast microscopy; format: functional, cell-based
Method in brief: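 Wound-healing scratch assay in HCT116 monolayers treated at 0.3 and 3 µM versus blank control. Phase-contrast images were taken at 0, 24 and 48 h, and the wound-healing rate was assessed.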

[12] = tested on: HCT-116; assay: Induction of cell cycle arrest in human HCT116 cells assessed as S phase at 0.33 uM incubated for 24 hrs by annexin V and propidium iodide staining based flow cytometry analysis (reference value: 16.08 %); format: functional; method in brief: as §1
[13] = tested on: HCT-116; assay: Induction of apoptosis in human HCT116 cells assessed as viable cells at 9 uM incubated for 24 hrs by annexin V FITC and propidium iodide staining based flow cytometry analysis (reference value: 80.9 %); format: functional; conditions: HCT-116, 24 h, read-out: Activity
[14] = tested on: HCT-116; assay: Induction of apoptosis in human HCT116 cells assessed as viable cells at 3 uM incubated for 24 hrs by annexin V FITC and propidium iodide staining based flow cytometry analysis (reference value: 80.9 %); format: functional; conditions: HCT-116, 24 h, read-out: Activity
[15] = tested on: HCT-116; assay: Induction of apoptosis in human HCT116 cells assessed as early apoptotic cells at 9 uM incubated for 24 hrs by annexin V FITC and propidium iodide staining based flow cytometry analysis (reference value: 7.9 %); format: functional
[16] = tested on: HCT-116; assay: Induction of apoptosis in human HCT116 cells incubated for 24 hrs by annexin V FITC and propidium iodide staining based flow cytometry analysis; format: functional, cell-based
[17] = tested on: HCT-116; assay: Induction of apoptosis in human HCT116 cells assessed as late apoptotic cells at 1 uM incubated for 24 hrs by annexin V FITC and propidium iodide staining based flow cytometry analysis (reference value: 11 %); format: functional
[18] = tested on: HCT-116; assay: Induction of cell cycle arrest in human HCT116 cells assessed as S phase at 1 uM incubated for 24 hrs by annexin V and propidium iodide staining based flow cytometry analysis (reference value: 16.08 %); format: functional; method in brief: as §1
[19] = tested on: HCT-116; assay: Induction of apoptosis in human HCT116 cells assessed as early apoptotic cells at 3 uM incubated for 24 hrs by annexin V FITC and propidium iodide staining based flow cytometry analysis (reference value: 7.9 %); format: functional
[20] = tested on: HCT-116; assay: Induction of cell cycle arrest in human HCT116 cells assessed as G2 phase at 1 uM incubated for 24 hrs by annexin V and propidium iodide staining based flow cytometry analysis (reference value: 22.11 %); format: functional; method in brief: as §1
[21] = tested on: HCT-116; assay: Induction of cell cycle arrest in human HCT116 cells assessed as G2 phase at 0.33 uM incubated for 24 hrs by annexin V and propidium iodide staining based flow cytometry analysis (reference value: 22.11 %); format: functional; method in brief: as §1
[22] = tested on: HCT-116; assay: Induction of cell cycle arrest in human HCT116 cells assessed as G1 phase at 1 uM incubated for 24 hrs by annexin V and propidium iodide staining based flow cytometry analysis (reference value: 61.81 %); format: functional; method in brief: as §1
[23] = tested on: HCT-116; assay: Induction of apoptosis in human HCT116 cells assessed as early apoptotic cells at 1 uM incubated for 24 hrs by annexin V FITC and propidium iodide staining based flow cytometry analysis (reference value: 7.9%); format: functional
[24] = tested on: HCT-116; assay: Induction of apoptosis in human HCT116 cells assessed as viable cells at 1 uM incubated for 24 hrs by annexin V FITC and propidium iodide staining based flow cytometry analysis (reference value: 80.9 %); format: functional; conditions: HCT-116, 24 h, read-out: Activity
[25] = tested on: HCT-116; assay: Induction of cell cycle arrest in human HCT116 cells assessed as S phase at 9 uM incubated for 24 hrs by annexin V and propidium iodide staining based flow cytometry analysis (reference value: 16.08 %); format: functional; method in brief: as §1
[26] = tested on: HCT-116; assay: Induction of apoptosis in human HCT116 cells assessed as total apoptotic cells at 9 uM incubated for 24 hrs by annexin V FITC and propidium iodide staining based flow cytometry analysis (reference value: 18.9%); format: functional
[27] = tested on: HCT-116; assay: Induction of apoptosis in human HCT116 cells assessed as late apoptotic cells at 9 uM incubated for 24 hrs by annexin V FITC and propidium iodide staining based flow cytometry analysis (reference value: 11 %); format: functional

Cn1c(=O)c(=O)n(C2CCCC2)c2nc(N/N=C/c3ccc(OC(F)(F)F)cc3)ncc21
IC50 [1]: 7.18 µM | IC50 [2]: 12.9 µM | IC50 [3]: 6.15 µM

Cn1c(=O)c(=O)n(C2CCCC2)c2nc(N/N=C/c3cc(C(F)(F)F)cc(C(F)(F)F)c3)ncc21
Activity [4]: 0.5% | Activity [5]: 0.4% | Activity [6]: 21.39% | Activity [7]: 12.2% | Activity [8]: 62.69% | Activity [9]: 0.2% | Activity [10]: 67.2% | inhibition [11]: Dose-dependent effect | Activity [12]: 20% | IC50 [1]: 8.2 µM | viability at 9 µM [13]: 61.3% | viability at 3 µM [14]: 77.4% | Activity [15]: 20.3% | Activity [16]: Dose-dependent effect | Activity [17]: 11.1% | IC50 [2]: 3.23 µM | Activity [18]: 16.56% | Activity [19]: 10.2% | Activity [20]: 17.98% | Activity [21]: 17.31% | Activity [22]: 65.46% | Activity [23]: 10.3% | viability at 1 µM [24]: 78.1% | IC50 [3]: 4.36 µM | Activity [25]: 11.41% | Activity [26]: 38.3% | Activity [27]: 18%

Cn1c(=O)c(=O)n(C2CCCC2)c2nc(N/N=C/c3ccc(F)cc3Br)ncc21
IC50 [1]: 9.25 µM | IC50 [2]: 6.59 µM | IC50 [3]: 8.39 µM

Cn1c(=O)c(=O)n(C2CCCC2)c2nc(N/N=C/c3ccc(F)cc3Cl)ncc21
IC50 [1]: 15.2 µM | IC50 [2]: 11 µM | IC50 [3]: 13.8 µM

Cc1cccc(/C=N/Nc2ncc3c(n2)n(C2CCCC2)c(=O)c(=O)n3C)c1
IC50 [1]: 53.6 µM | IC50 [2]: 34.5 µM | IC50 [3]: > 100 µM

Cn1c(=O)c(=O)n(C2CCCC2)c2nc(N/N=C/c3ccc(O)cc3)ncc21
IC50 [1]: > 100 µM | IC50 [2]: > 100 µM | IC50 [3]: 72.5 µM

Cn1c(=O)c(=O)n(C2CCCC2)c2nc(N/N=C/c3cccc(O)c3)ncc21
IC50 [1]: 36.3 µM | IC50 [2]: > 100 µM | IC50 [3]: 37.2 µM

Cn1c(=O)c(=O)n(C2CCCC2)c2nc(N/N=C/c3cccc(Cl)c3Cl)ncc21
IC50 [1]: 17.2 µM | IC50 [2]: 39.1 µM | IC50 [3]: 26.4 µM

Cn1c(=O)c(=O)n(C2CCCC2)c2nc(N/N=C/c3ccccc3)ncc21
IC50 [1]: 48.2 µM | IC50 [2]: > 100 µM | IC50 [3]: > 100 µM

Cn1c(=O)c(=O)n(C2CCCC2)c2nc(N/N=C/c3ccc(S(C)(=O)=O)cc3)ncc21
IC50 [1]: 26.6 µM | IC50 [2]: 84.5 µM | IC50 [3]: 86.6 µM

Cn1c(=O)c(=O)n(C2CCCC2)c2nc(N/N=C/c3ccc(F)cc3F)ncc21
IC50 [1]: 13.2 µM | IC50 [2]: 18.3 µM | IC50 [3]: 19.8 µM

Cn1c(=O)c(=O)n(C2CCCC2)c2nc(N/N=C/c3ccccc3F)ncc21
IC50 [1]: 27.6 µM | IC50 [2]: 31.2 µM | IC50 [3]: 20.7 µM

Cn1c(=O)c(=O)n(C2CCCC2)c2nc(N/N=C/c3ccc(O)c(Br)c3)ncc21
IC50 [1]: 11.6 µM | IC50 [2]: 12.8 µM | IC50 [3]: 17.7 µM

CSc1ccc(/C=N/Nc2ncc3c(n2)n(C2CCCC2)c(=O)c(=O)n3C)cc1
IC50 [1]: 21 µM | IC50 [2]: 14.1 µM | IC50 [3]: 9.01 µM

Cc1cc(C)c(/C=N/Nc2ncc3c(n2)n(C2CCCC2)c(=O)c(=O)n3C)c(C)c1
IC50 [1]: 13.9 µM | IC50 [2]: 12 µM | IC50 [3]: 7.92 µM

Cn1c(=O)c(=O)n(C2CCCC2)c2nc(N/N=C/c3ccco3)ncc21
IC50 [1]: 72.2 µM | IC50 [2]: > 100 µM | IC50 [3]: 78.7 µM

Cn1c(=O)c(=O)n(C2CCCC2)c2nc(N/N=C/c3ccc(C(F)(F)F)cc3)ncc21
IC50 [1]: 23.6 µM | IC50 [2]: 40.6 µM | IC50 [3]: 29 µM

Cn1c(=O)c(=O)n(C2CCCC2)c2nc(N/N=C/c3ccc(O)c(F)c3)ncc21
IC50 [1]: 85.2 µM | IC50 [2]: 97.8 µM | IC50 [3]: 59.3 µM

Cn1c(=O)c(=O)n(C2CCCC2)c2nc(N/N=C/c3ccccc3Cl)ncc21
IC50 [1]: 16.3 µM | IC50 [2]: 9.86 µM | IC50 [3]: 14 µM

Cn1c(=O)c(=O)n(C2CCCC2)c2nc(N/N=C/c3cc([N+](=O)[O-])ccc3Cl)ncc21
IC50 [1]: 9.26 µM | IC50 [2]: 8.78 µM | IC50 [3]: 5.61 µM

Cn1c(=O)c(=O)n(C2CCCC2)c2nc(N/N=C/c3ccc(Cl)cc3)ncc21
IC50 [1]: 8.42 µM | IC50 [2]: 6.89 µM | IC50 [3]: 9.81 µM

COc1ccc(/C=N/Nc2ncc3c(n2)n(C2CCCC2)c(=O)c(=O)n3C)cc1
IC50 [1]: 26.2 µM | IC50 [2]: > 100 µM | IC50 [3]: 36.1 µM

COc1cccc(/C=N/Nc2ncc3c(n2)n(C2CCCC2)c(=O)c(=O)n3C)c1
IC50 [1]: 20.7 µM | IC50 [2]: 27.4 µM | IC50 [3]: 45.8 µM

COc1cc(/C=N/Nc2ncc3c(n2)n(C2CCCC2)c(=O)c(=O)n3C)cc(OC)c1OC
IC50 [1]: 17.5 µM | IC50 [2]: 18.3 µM | IC50 [3]: 22.9 µM

Cn1c(=O)c(=O)n(C2CCCC2)c2nc(N/N=C/c3ccc(F)c(Cl)c3)ncc21
IC50 [1]: 8.55 µM | IC50 [2]: 9.41 µM | IC50 [3]: 9.02 µM

Cc1ccc(/C=N/Nc2ncc3c(n2)n(C2CCCC2)c(=O)c(=O)n3C)cc1C
IC50 [1]: 39 µM | IC50 [2]: 30.2 µM | IC50 [3]: 62.9 µM

COc1ccc(/C=N/Nc2ncc3c(n2)n(C2CCCC2)c(=O)c(=O)n3C)c(OC)c1
IC50 [1]: > 100 µM | IC50 [2]: > 100 µM | IC50 [3]: > 100 µM

Cn1c(=O)c(=O)n(C2CCCC2)c2nc(N/N=C/c3cccs3)ncc21
IC50 [1]: 75.6 µM | IC50 [2]: > 100 µM | IC50 [3]: 52.6 µM

Cn1c(=O)c(=O)n(C2CCCC2)c2nc(N/N=C/c3cccc([N+](=O)[O-])c3)ncc21
IC50 [1]: 20.3 µM | IC50 [2]: 12.3 µM | IC50 [3]: 15.2 µM
